Measured values: ChEMBL document CHEMBL3286351, “Antibacterial evaluation of structurally amphipathic, membrane active small cationic peptidomimetics: synthesized by incorporating 3-amino benzoic acid as peptidomimetic element” (Eur J Med Chem, 2014)
Converted amounts (≈) assume the structure as drawn. Where a SMILES comes first, the peptide text is derived from it. [ ]: non-standard residue; d: D form. 3Abz = Nc1cccc(C(=O)O)c1; Orn = NCCC[CH](N)C(=O)O

Key:
trypsin = test: Proteolytic stability assessed as trypsin (unknown origin)-mediated compound degradation by measuring compound remaining after 4 days by RP-HPLC analysis; format: ADME; conditions: human, trypsin; read-out: Stability
In short: (§1)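 Compound at 1 mg/mL in 0.1 M NH4HCO3 (pH 8.2) combined with trypsin or α-chymotrypsin solution (1 mg enzyme per 50 mL of the same buffer) at 37 °C. Aliquots taken over time and quenched with 10% formic acid. Remaining compound quantified by C18 RP-HPLC. An enzyme-free control was run for each test.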

Staphylococcus aureus [1] = test: Antibacterial activity against methicillin-resistant Staphylococcus aureus ATCC BAA-1720 assessed as growth inhibition after 18 hrs by CLSI microdilution broth assay; format: functional; conditions: ATCC BAA-1720, 18 h
In short: (§2)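 Modified CLSI broth microdilution in Mueller-Hinton broth. Wells held 90 µL of about 2 × 10^5 CFU/mL inoculum plus 10 µL of serially diluted peptidomimetic, range 0.7-100 µg/mL. Plates were incubated overnight with agitation at 37 °C and absorbance read at 600 nm after 18 h. Controls: inoculum without compound, and uninoculated broth. Run in triplicate.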

[2] = Selectivity ratio of HC50 for hemolysis in human RBC to MIC for Staphylococcus aureus
HaCaT [3] = test: Cytotoxicity against human HaCaT cells at 100 to 500 ug/ml after 24 hrs by LDH release assay; format: cell-based
In short: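 HaCaT cells (DMEM with 10% FBS, 37 °C, 5% CO2) seeded for 24 h, then treated with varying concentrations for 24 h. LDH measured at 490 nm in both supernatant and trypsinized cell lysate with a non-radioactive kit. % release = supernatant/(supernatant + lysate) × 100. Two independent experiments in triplicate.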

Bacillus subtilis = test: Antibacterial activity against Bacillus subtilis MTCC 2763 assessed as growth inhibition after 18 hrs by CLSI microdilution broth assay; format: functional; conditions: MTCC 2763, 18 h
[4] = Retention time of the compound by HPLC analysis; format: physicochemical
In short: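 Analytical RP-HPLC on a C18 column (5 µm, 4.6 × 250 mm) at room temperature. Run a linear gradient of 0.5-60% acetonitrile containing 0.05% TFA against water containing 0.05% TFA at 0.5 mL/min.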

Pseudomonas aeruginosa = test: Antibacterial activity against Pseudomonas aeruginosa MTCC 2295 assessed as growth inhibition after 18 hrs by CLSI microdilution broth assay; format: functional; conditions: MTCC 2295, 18 h
[5] = test system: Staphylococcus epidermidis; test: Antibacterial activity against methicillin-resistant Staphylococcus epidermidis ATCC 51625 assessed as growth inhibition after 18 hrs by CLSI microdilution broth assay; format: functional; conditions: ATCC 51625, 18 h; in short: as §2
HaCaT [6] = test: Cytotoxicity against human HaCaT cells assessed as decrease in cell viability after 24 hrs by MTT assay; format: cell-based
In short: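 HaCaT keratinocytes grown as a monolayer in DMEM with 10% FBS and penicillin/streptomycin, 37 °C, 5% CO2. Seeded 24 h, then exposed to compound for 24 h. MTT (5 mg/mL stock in PBS) added for 4 h; formazan dissolved in isopropanol and read at 570 nm. Growth inhibition calculated relative to medium-only controls. Two independent experiments in triplicate.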

Staphylococcus aureus [7] = test: Antibacterial activity against Staphylococcus aureus MTCC 3160 assessed as growth inhibition after 18 hrs by CLSI microdilution broth assay; format: functional; conditions: MTCC 3160, 18 h
Escherichia coli = test: Antibacterial activity against Escherichia coli MTCC 723 assessed as growth inhibition after 18 hrs by CLSI microdilution broth assay; format: functional; conditions: MTCC 723, 18 h
alpha chymotrypsin = test: Proteolytic stability assessed as alpha chymotrypsin (unknown origin)-mediated compound degradation by measuring compound remaining after 4 days by RP-HPLC analysis; format: ADME; conditions: human, read-out: Stability; in short: as §1
[8] = Stability in human plasma assessed as compound degradation after 30 mins by RP-HPLC analysis; format: ADME, cell-free; conditions: read-out: Drug degradation
In short: (§3)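 Compound (1 mg/mL stock in water; 50 µL) added to 1 mL fresh heparinized human plasma and held at 37 °C. Samples taken at 30 min, 1, 2, 6, 12 and 24 h. Proteins precipitated with 95% ethanol, cooled at 4 °C for 15 min and centrifuged at 18,000 g. Supernatant analyzed by RP-HPLC with UV detection at 280 nm.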

Plasma = test: Stability in human plasma assessed as compound degradation after 24 hrs by RP-HPLC analysis; format: ADME, cell-free; conditions: 24 h; in short: as §3
[9] = Induction of hemolysis in human RBC assessed as hemoglobin release after 1 hr by microtiter plate reader analysis; format: cell-based, Erythrocyte; conditions: for HC10: erythrocyte, 1 h; for HC50 at 1 h: red blood cells
In short: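 Freshly isolated human RBCs washed three times in PBS (35 mM phosphate, 150 mM NaCl, pH 7.2) and used as a 4% (v/v) suspension. Mixed 1:1 with twofold serial dilutions of compound, incubated 1 h at 37 °C without agitation, then centrifuged. Supernatant A540 read. PBS defined 0% and 1% Triton X-100 defined 100% lysis; HC50 and HC10 derived.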

SMILES	remaining at 96 h (trypsin) [%]	MIC (Staphylococcus aureus [1]) [µg/mL]	Selectivity ratio [2]	Activity (HaCaT [3])	MIC (Bacillus subtilis) [µg/mL]	Retention_time [4] [min]	MIC (Pseudomonas aeruginosa) [µg/mL]	MIC [5] [µg/mL]	Activity (HaCaT [6])	MIC (Staphylococcus aureus [7]) [µg/mL]	MIC (Escherichia coli) [µg/mL]	remaining at 96 h (alpha chymotrypsin) [%]	metabolised at 0.5 h [8] [%]	Stability (Plasma)	HC10 [9] [µg/mL]	HC50 at 1 h [9] [µg/mL]
NCCCC(NC(=O)C(Cc1c[nH]c2ccccc12)NC(=O)C(Cc1c[nH]c2ccccc12)NC(=O)C(CCCN)NC(=O)C(N)Cc1c[nH]c2ccccc12)C(N)=O (stereo unspecified) (H-W[Orn]WW[Orn]-NH2; configuration not given here)	82	50 (≈ 62.2 µM)	4.5	Toxic	120 (≈ 149 µM)	28.309	150 (≈ 187 µM)	70 (≈ 87.1 µM)	Dose-dependent effect	50 (≈ 62.2 µM)	70 (≈ 87.1 µM)	44	4.72	Stable	65	225
N=C(N)NCCCC(N)C(=O)NC(CCCNC(=N)N)C(=O)NC(Cc1c[nH]c2ccccc12)C(=O)Nc1cccc(C(=O)NC(Cc2c[nH]c3ccccc23)C(=O)NC(CCCNC(=N)N)C(N)=O)c1 (stereo unspecified) (H-RRW[3Abz]WR-NH2; configuration not given here)		5 (≈ 5.12 µM)	56.8		25 (≈ 25.6 µM)	27.402	25 (≈ 25.6 µM)	6.25 (≈ 6.4 µM)		6.25 (≈ 6.4 µM)	17.5 (≈ 17.9 µM)				100	355
N=C(N)NCCCC(N)C(=O)NC(Cc1c[nH]c2ccccc12)C(=O)Nc1cccc(C(=O)NC(CCCNC(=N)N)C(N)=O)c1 (stereo unspecified) (H-RW[3Abz]R-NH2; configuration not given here)		60 (≈ 94.5 µM)	10		100 (≈ 158 µM)	23.821	75 (≈ 118 µM)	70 (≈ 110 µM)		50 (≈ 78.8 µM)	70 (≈ 110 µM)				205	500
N=C(N)NCCCC(N)C(=O)NC(Cc1c[nH]c2ccccc12)C(=O)Nc1cccc(C(=O)NC(CCCNC(=N)N)C(=O)NC(CCCNC(=N)N)C(N)=O)c1 (stereo unspecified) (H-RW[3Abz]RR-NH2; configuration not given here)		75 (≈ 94.8 µM)	> 7.14		100 (≈ 126 µM)	22.534	75 (≈ 94.8 µM)	75 (≈ 94.8 µM)		70 (≈ 88.5 µM)	100 (≈ 126 µM)				350	> 500
NCCCC(NC(=O)C(Cc1c[nH]c2ccccc12)NC(=O)c1cccc(NC(=O)C(CCCN)NC(=O)C(CCCN)NC(=O)C(N)Cc2c[nH]c3ccccc23)c1)C(N)=O (stereo unspecified) (H-W[Orn][Orn][3Abz]W[Orn]-NH2; configuration not given here)		50 (≈ 58.8 µM)	12.5		75 (≈ 88.1 µM)	24.193	100 (≈ 118 µM)	40 (≈ 47 µM)		40 (≈ 47 µM)	75 (≈ 88.1 µM)				170	500
NCCCC(N)C(=O)NC(CCCN)C(=O)NC(Cc1c[nH]c2ccccc12)C(=O)NC(Cc1c[nH]c2ccccc12)C(=O)NC(CCCN)C(N)=O (stereo unspecified) (H-[Orn][Orn]WW[Orn]-NH2; configuration not given here)		100 (≈ 137 µM)	4.42		100 (≈ 137 µM)	26.672	150 (≈ 205 µM)	100 (≈ 137 µM)		70 (≈ 95.6 µM)	120 (≈ 164 µM)				100	310
N=C(N)NCCCC(N)C(=O)NC(CCCNC(=N)N)C(=O)NC(Cc1c[nH]c2ccccc12)C(=O)NC(Cc1c[nH]c2ccccc12)C(=O)NC(CCCNC(=N)N)C(N)=O (stereo unspecified) (H-RRWWR-NH2; configuration not given here)		25 (≈ 29.1 µM)	9.6		70 (≈ 81.6 µM)	29.606	100 (≈ 117 µM)	20 (≈ 23.3 µM)		25 (≈ 29.1 µM)	75 (≈ 87.4 µM)				90	240
N=C(N)NCCCC(NC(=O)C(CCCNC(=N)N)NC(=O)c1cccc(NC(=O)C(CCCNC(=N)N)NC(=O)C(Cc2c[nH]c3ccccc23)NC(=O)C(N)Cc2c[nH]c3ccccc23)c1)C(N)=O (stereo unspecified) (H-WWR[3Abz]RR-NH2; configuration not given here)		50 (≈ 51.2 µM)	7.6		70 (≈ 71.6 µM)	27.34	100 (≈ 102 µM)	50 (≈ 51.2 µM)		50 (≈ 51.2 µM)	75 (≈ 76.8 µM)				200	380
N=C(N)NCCCC(N)C(=O)NC(Cc1c[nH]c2ccccc12)C(=O)NC(Cc1c[nH]c2ccccc12)C(=O)Nc1cccc(C(=O)NC(CCCNC(=N)N)C(=O)NC(CCCNC(=N)N)C(N)=O)c1 (stereo unspecified) (H-RWW[3Abz]RR-NH2; configuration not given here)		25 (≈ 25.6 µM)	16.8		75 (≈ 76.8 µM)	26.96	75 (≈ 76.8 µM)	25 (≈ 25.6 µM)		25 (≈ 25.6 µM)	70 (≈ 71.6 µM)				255	420
N=C(N)NCCCC(NC(=O)C(CCCNC(=N)N)NC(=O)c1cccc(NC(=O)C(Cc2c[nH]c3ccccc23)NC(=O)C(CCCNC(=N)N)NC(=O)C(N)Cc2c[nH]c3ccccc23)c1)C(N)=O (stereo unspecified) (H-WRW[3Abz]RR-NH2; configuration not given here)		25 (≈ 25.6 µM)	14.8		40 (≈ 40.9 µM)	27.324	70 (≈ 71.6 µM)	25 (≈ 25.6 µM)		25 (≈ 25.6 µM)	60 (≈ 61.4 µM)				140	370
NCCCC(N)C(=O)NC(Cc1c[nH]c2ccccc12)C(=O)Nc1cccc(C(=O)NC(Cc2c[nH]c3ccccc23)C(=O)NC(CCCN)C(N)=O)c1 (stereo unspecified) (H-[Orn]W[3Abz]W[Orn]-NH2; configuration not given here)		20 (≈ 27.1 µM)	> 28.6		50 (≈ 67.9 µM)	24.231	40 (≈ 54.3 µM)	15 (≈ 20.4 µM)		17.5 (≈ 23.7 µM)	50 (≈ 67.9 µM)				190	> 500
N=C(N)NCCCC(NC(=O)c1cccc(NC(=O)C(Cc2c[nH]c3ccccc23)NC(=O)C(N)Cc2c[nH]c3ccccc23)c1)C(N)=O (stereo unspecified) (H-WW[3Abz]R-NH2; configuration not given here)		200 (≈ 301 µM)	2		150 (≈ 226 µM)	28.661	170 (≈ 256 µM)	> 200		120 (≈ 181 µM)	150 (≈ 226 µM)				100	240
NCCCC(NC(=O)C(Cc1ccccc1)NC(=O)c1cccc(NC(=O)C(Cc2ccccc2)NC(=O)C(CCCN)NC(=O)C(N)Cc2ccccc2)c1)C(N)=O (stereo unspecified) (H-F[Orn]F[3Abz]F[Orn]-NH2; configuration not given here)		> 200	2.66		> 200	25.038	> 200	> 200		150 (≈ 186 µM)	> 200				180	400
N=C(N)NCCCC(N)C(=O)NC(Cc1c[nH]c2ccccc12)C(=O)Nc1cccc(C(=O)NC(Cc2c[nH]c3ccccc23)C(=O)NC(CCCNC(=N)N)C(N)=O)c1 (stereo unspecified) (H-RW[3Abz]WR-NH2; configuration not given here)		10 (≈ 12.2 µM)	32.8		50 (≈ 60.9 µM)	23.89	50 (≈ 60.9 µM)	12.5 (≈ 15.2 µM)		12.5 (≈ 15.2 µM)	40 (≈ 48.7 µM)				250	410
